Reference: ChEMBL document CHEMBL3351355, “Structure-affinity/activity relationships of 1,4-dioxa-spiro[4.5]decane based ligands at α1 and 5-HT1A receptors” (Eur J Med Chem, 2014)

What was measured:
[1] = target: T1, Alpha-1D adrenergic receptor (Homo sapiens, UniProt P25100); test: Displacement of [3H]prazosin from human recombinant alpha1D adrenoceptor expressed in CHO cells after 30 mins by liquid scintillation counting; type: cell-based
T1 sequence (P25100 whole entry): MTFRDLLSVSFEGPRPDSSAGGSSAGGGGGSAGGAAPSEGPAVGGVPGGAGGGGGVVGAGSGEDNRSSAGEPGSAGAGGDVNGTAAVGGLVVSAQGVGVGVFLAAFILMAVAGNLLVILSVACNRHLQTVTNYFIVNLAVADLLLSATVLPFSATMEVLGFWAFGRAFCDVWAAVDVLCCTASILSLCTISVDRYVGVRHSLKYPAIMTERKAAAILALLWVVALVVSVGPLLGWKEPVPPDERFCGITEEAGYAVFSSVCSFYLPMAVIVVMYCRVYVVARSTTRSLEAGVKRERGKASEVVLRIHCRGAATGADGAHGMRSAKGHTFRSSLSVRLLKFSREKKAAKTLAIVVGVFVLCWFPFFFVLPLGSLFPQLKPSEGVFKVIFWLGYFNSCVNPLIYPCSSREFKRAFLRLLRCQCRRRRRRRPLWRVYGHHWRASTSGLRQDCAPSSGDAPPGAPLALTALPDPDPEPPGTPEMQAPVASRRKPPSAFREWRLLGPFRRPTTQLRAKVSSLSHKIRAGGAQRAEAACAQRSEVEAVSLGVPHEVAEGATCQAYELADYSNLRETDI
Method in brief: (§1)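 CHO cells were stably transfected by electroporation with each human α1 subtype. Membranes (70 µg protein) were incubated in 50 mM Tris pH 7.4 with 0.1–0.4 nM [3H]prazosin and competitor (1 pM–1 µM) for 30 min at 25 °C. Nonspecific binding with 10 µM tamsulosin. Filtration and scintillation counting. pKi from 2–3 experiments in duplicate.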

[2] = target: T2, Alpha-1D adrenergic receptor (Rattus norvegicus) (UniProt P23944); test: Antagonist activity at alpha1D adrenoceptor in Wistar rat thoracic aorta assessed as noradrenaline-induced contractions after 30 mins
T2 sequence (whole entry): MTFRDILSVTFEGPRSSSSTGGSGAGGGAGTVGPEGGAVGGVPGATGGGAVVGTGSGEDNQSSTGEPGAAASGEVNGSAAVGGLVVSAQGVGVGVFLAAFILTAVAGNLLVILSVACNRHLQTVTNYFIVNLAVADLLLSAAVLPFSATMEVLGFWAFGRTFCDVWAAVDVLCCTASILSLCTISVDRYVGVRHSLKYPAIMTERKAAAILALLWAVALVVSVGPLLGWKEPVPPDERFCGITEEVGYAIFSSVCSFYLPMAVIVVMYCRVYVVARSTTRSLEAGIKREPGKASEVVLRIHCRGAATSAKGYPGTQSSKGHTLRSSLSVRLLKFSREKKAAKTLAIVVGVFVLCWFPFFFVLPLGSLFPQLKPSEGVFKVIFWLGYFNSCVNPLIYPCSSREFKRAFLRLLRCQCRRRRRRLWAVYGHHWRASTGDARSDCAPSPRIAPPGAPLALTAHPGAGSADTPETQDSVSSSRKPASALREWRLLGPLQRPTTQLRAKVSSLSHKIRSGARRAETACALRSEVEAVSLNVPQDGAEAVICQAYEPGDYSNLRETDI

[3] = target: T3, Alpha-1B adrenergic receptor (Homo sapiens, UniProt P35368); test: Displacement of [3H]prazosin from human recombinant alpha1B adrenoceptor expressed in CHO cells after 30 mins by liquid scintillation counting; type: cell-based; method in brief: as §1
T3 sequence (P35368 whole entry): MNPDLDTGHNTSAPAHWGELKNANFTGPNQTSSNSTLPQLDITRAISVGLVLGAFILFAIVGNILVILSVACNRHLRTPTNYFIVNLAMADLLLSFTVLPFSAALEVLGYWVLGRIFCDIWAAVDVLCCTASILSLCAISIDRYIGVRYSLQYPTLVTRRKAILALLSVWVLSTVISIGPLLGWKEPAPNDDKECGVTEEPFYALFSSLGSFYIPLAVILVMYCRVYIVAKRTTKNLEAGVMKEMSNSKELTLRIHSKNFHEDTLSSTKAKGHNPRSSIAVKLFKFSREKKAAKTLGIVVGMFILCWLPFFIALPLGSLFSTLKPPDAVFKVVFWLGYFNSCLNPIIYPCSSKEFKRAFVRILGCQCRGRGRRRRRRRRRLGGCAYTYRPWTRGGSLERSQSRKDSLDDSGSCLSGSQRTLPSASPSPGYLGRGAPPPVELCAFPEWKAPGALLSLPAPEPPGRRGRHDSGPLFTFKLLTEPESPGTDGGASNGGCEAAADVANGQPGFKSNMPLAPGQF

[4] = species on record: Rattus norvegicus; test: Selectivity ratio of Kb for alpha1D adrenoceptor in Wistar rat thoracic aorta to Kb for alpha1A adrenoceptor in Wistar rat vas deferans; type: tissue-based
[5] = target: T4, 5-hydroxytryptamine receptor 1A (Homo sapiens) (UniProt P08908); test: Agonist activity at human recombinant 5-HT1A receptor expressed in HeLa cells after 30 mins by [35S]GTPgammaS binding assay relative to control; type: functional, cell-based
T4 sequence (whole entry): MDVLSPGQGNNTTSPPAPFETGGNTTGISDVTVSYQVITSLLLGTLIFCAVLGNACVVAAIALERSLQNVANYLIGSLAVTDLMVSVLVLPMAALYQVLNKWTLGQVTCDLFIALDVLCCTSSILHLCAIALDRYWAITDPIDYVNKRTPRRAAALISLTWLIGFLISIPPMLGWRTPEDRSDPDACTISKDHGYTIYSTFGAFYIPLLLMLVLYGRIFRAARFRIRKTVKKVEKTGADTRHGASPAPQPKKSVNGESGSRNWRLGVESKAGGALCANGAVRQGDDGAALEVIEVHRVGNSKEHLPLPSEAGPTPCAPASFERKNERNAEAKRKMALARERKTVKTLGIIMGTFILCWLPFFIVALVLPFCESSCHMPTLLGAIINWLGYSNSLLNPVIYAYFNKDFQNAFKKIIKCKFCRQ
Method in brief: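 HeLa membranes (50–70 µg protein) in 20 mM HEPES, 3 mM MgSO4, 120 mM NaCl, pH 7.4, preincubated 20 min at 30 °C with 30 µM GDP and drug (0.01 nM–10 µM), then 200 pM [35S]GTPγS added for 30 min at 30 °C. Nonspecific binding with 10 µM GTPγS. Filtration and scintillation counting. Data expressed as % increase over basal, 8-OH-DPAT maximum = 100%. Emax and pD2 derived.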

[6] = target: T4, 5-hydroxytryptamine receptor 1A (Homo sapiens); test: Agonist activity at human recombinant 5-HT1A receptor expressed in HeLa cells after 30 mins by [35S]GTPgammaS binding assay; type: functional, cell-based
Method in brief: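 HeLa membranes expressing human 5-HT1A (50–70 µg protein) in 20 mM HEPES, 3 mM MgSO4, 120 mM NaCl pH 7.4 with 30 µM GDP; test drug 0.01 nM–10 µM, 20 min at 30 °C, then 200 pM [35S]GTPγS for 30 min at 30 °C. Nonspecific with 10 µM GTPγS; filtration and scintillation counting. Emax as % of maximal 8-OH-DPAT stimulation; pD2 = −log EC50.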

| SMILES | Ki [1] [µM] | pKb [2] | Ki [3] [µM] | Ratio [4] | Emax [5] [%] | pD2 [6] |
| --- | --- | --- | --- | --- | --- | --- |
| COc1ccccc1N1CCN(CC2COC3(CCNCC3)O2)CC1 (stereo not drawn) | 0.0372 | 6.89 | 0.0427 | 0.14 | – | – |
| COc1ccccc1N1CCN(CC2COC3(CCN(S(=O)(=O)c4ccc([N+](=O)[O-])cc4)CC3)O2)CC1 (stereo not drawn) | 0.00575 | 8.02 | 0.11 | 1.9 | 37 | 7.65 |
| COc1ccccc1N1CCN(CC2COC3(CCN(C(=O)c4ccc(C(F)(F)F)cc4)CC3)O2)CC1 (stereo not drawn) | 0.011 | 7.29 | 0.0631 | 0.31 | – | – |
| COc1ccccc1N1CCN(CC2COC3(CCN(S(=O)(=O)c4ccccc4)CC3)O2)CC1 (stereo not drawn) | 0.0123 | 7.05 | 0.0851 | 0.37 | – | – |
| COc1ccccc1N1CCN(CC2COC3(CCN(C(=O)C4CCCCC4)CC3)O2)CC1 (stereo not drawn) | 0.0398 | 7.02 | 0.11 | 1.17 | 33 | 7.29 |
| COc1ccccc1N1CCN(CC2COC3(CCN(C(=O)c4ccccc4)CC3)O2)CC1 (stereo not drawn) | 0.0204 | 7.45 | 0.0676 | 0.55 | – | – |
| COc1ccccc1N1CCN(CC2COC3(CCN(Cc4ccccc4)CC3)O2)CC1 (stereo not drawn) | 0.00468 | 8.6 | 0.0166 | 7.58 | 45 | 7.21 |
| CCCCNC(=O)N1CCC2(CC1)OCC(CN1CCN(c3ccccc3OC)CC1)O2 (stereo not drawn) | 0.0191 | 7.29 | 0.24 | 0.81 | 30 | 6.53 |
| COc1ccccc1N1CCN(CC2COC3(CCN(S(=O)(=O)c4ccc(Cl)cc4)CC3)O2)CC1 (stereo not drawn) | 0.00708 | 7.37 | 0.0692 | 1.35 | – | – |
| COc1ccccc1N1CCN(CC2COC3(CCCCC3)O2)CC1 (stereo not drawn) | > 1 | 7.88 | 0.126 | 12.6 | 48 | 8.61 |
| COc1ccccc1N1CCN(CC2COC3(CCN(c4ccccn4)CC3)O2)CC1 (stereo not drawn) | 0.0229 | 6.87 | 1 | 0.17 | 41 | 6.49 |
| COc1ccccc1N1CCN(CC2COC3(CCN(C(=O)Nc4ccccc4)CC3)O2)CC1 (stereo not drawn) | 0.0132 | 7.26 | 0.0813 | 1.09 | 28 | 7.22 |
| COc1ccccc1N1CCN(CC2COC3(CCN(S(=O)(=O)c4cccs4)CC3)O2)CC1 (stereo not drawn) | 0.00977 | 7.27 | 0.0851 | 0.64 | – | – |
| COc1ccccc1N1CCN(CC2COC3(CCSCC3)O2)CC1 (stereo not drawn) | 0.0148 | 6.84 | 0.141 | 0.17 | 36 | 7.48 |
| COc1ccccc1N1CCN(CC2COC3(CCN(C(=O)C(F)(F)F)CC3)O2)CC1 (stereo not drawn) | 0.417 | 7.5 | 1 | 3.39 | – | – |
| COc1ccccc1N1CCN(CC2COC3(CCN(S(=O)(=O)c4cccc([N+](=O)[O-])c4)CC3)O2)CC1 (stereo not drawn) | 0.000912 | 7.98 | 0.0692 | 1.02 | – | – |
| COc1ccccc1N1CCN(CC2COC3(CCN(c4ccccc4)CC3)O2)CC1 (stereo not drawn) | 0.00813 | 7.43 | 0.155 | 0.44 | 42 | 7.14 |
| COc1ccccc1N1CCN(CC2COC3(CCN(S(=O)(=O)c4ccc(C)cc4)CC3)O2)CC1 (stereo not drawn) | 0.0107 | 6.96 | 0.00832 | 0.36 | 28 | 7.33 |
| COc1ccccc1N1CCN(CC2COC3(CCOCC3)O2)CC1 (stereo not drawn) | 0.0251 | 7.33 | 0.324 | 0.6 | 31 | 6.82 |
| COc1ccccc1N1CCN(CC2COC3(CCN(C(C)=O)CC3)O2)CC1 (stereo not drawn) | 0.0891 | 6.48 | 1 | 0.2 | – | – |
| COc1ccccc1N1CCN(CC2COC3(CCN(C(=O)C4CCCN4)CC3)O2)CC1 (stereo not drawn) | 0.0269 | 6.71 | 0.158 | 0.19 | – | – |
| COc1ccccc1N1CCN(CC2COC3(CCN(C(=O)NC(C)(C)C)CC3)O2)CC1 (stereo not drawn) | 0.0355 | 6.53 | 0.129 | 0.08 | – | – |
| COc1ccccc1N1CCN(CC2COC3(CCN(C(=O)c4ccco4)CC3)O2)CC1 (stereo not drawn) | 0.0282 | 7.38 | 0.158 | 0.89 | 33 | 7.12 |
| COc1ccccc1N1CCN(CC2COC3(CCN(S(C)(=O)=O)CC3)O2)CC1 (stereo not drawn) | 0.0234 | 7.18 | 0.363 | 0.59 | – | – |
| COc1ccccc1N1CCN(CC2COC3(CCN(S(=O)(=O)c4ccc(OC(F)(F)F)cc4)CC3)O2)CC1 (stereo not drawn) | 0.0263 | 7.37 | 0.148 | 2.45 | – | – |
| COc1ccccc1N1CCN(CC2COC3(CCS(=O)(=O)CC3)O2)CC1 (stereo not drawn) | 0.0513 | 7.2 | 0.288 | 0.72 | – | – |
